Assay results from ChEMBL document CHEMBL3244245, “Aporphines, 21. (1,2) Dopaminergic activity of aporphine and benzylisoquinoline derivatives. Synthesis of 8-hydroxyaporphines and 1-(hydroxybenzyl)-2-n-propyl-1,2,3,4-tetrahydroisoquinolines” (J Med Chem, 1977).
Calls of active or inactive are those of the source. The calls are words filed in the database; no cut-off is given here.

Tests used:
Rattus norvegicus [1] = test: Behavioral responses in Sprague-Dawley rat with unilateral 6-OHDA lesion of nigrostriatal pathway assessed as bilateral response at 6.25 to 25 […] into caudate-putamen; format: functional, organism-based
Summary of the method: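 Guide cannulae implanted chronically; rats used 10-14 days after surgery. Nialamide 100 mg/kg ip given 2 h before injection. Drug dissolved in nitrogen-bubbled distilled water and injected bilaterally into caudate-putamen through injection units 1.5 mm below guide tips. Photocell counts per 5-min period recorded every 10 min up to 7 h. Biting and sniffing scored on intensity scales. Six to twelve rats per dose.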

Rattus norvegicus [2] = test: Behavioral responses in Sprague-Dawley rat with unilateral 6-OHDA lesion of nigrostriatal pathway assessed as hyperactivity response at 6.25 to 50 […] direct injection into nucleus accumbens; format: functional, organism-based
Summary of the method: (§1)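 Nialamide 100 mg/kg ip was given 2 h beforehand. Drug was dissolved in nitrogen-bubbled water and injected bilaterally through chronic guide cannulae 10-14 days after surgery. Injection units extended 1.5 mm (caudate-putamen) or 2.5 mm (nucleus accumbens) below the guides. Biting and sniffing were scored in photocell boxes, and hyperactivity was counted as beam interruptions per 5 min, recorded every 10 min for up to 7 h. Six to twelve rats were used per dose.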

Rattus norvegicus [3] = organism: Rattus norvegicus; test: Behavioral responses in Sprague-Dawley rat pretreated with nialamide assessed as hyperactivity response at 6.25 to 25 µg direct injection into caudate-putamen
Rattus norvegicus [4] = organism: Rattus norvegicus; test: Stereotyped behavior in Sprague-Dawley rat with unilateral 6-OHDA lesion of nigrostriatal pathway assessed as continuous biting; format: functional, organism-based
Rattus norvegicus [5] = test: Circling behavior in sc dosed Sprague-Dawley rat with unilateral 6-OHDA lesion of nigrostriatal pathway assessed as number of revolutions performed per min; format: functional, organism-based
Summary of the method: (§2)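 Unilateral lesion made with 6-OHDA, 4 µl of 2 µg/µl at 1 µl/min, into medial forebrain bundle area of lateral hypothalamus. Rats tested 7-21 days later. Drug given sc in distilled water with 0.1% sodium metabisulfite. Contralateral circling counted as revolutions per minute. Mean of at least five rats.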

Rattus norvegicus [6] = test: Stereotyped behavior in Sprague-Dawley rat with unilateral 6-OHDA lesion of nigrostriatal pathway assessed as continuous biting at 2 mg/kg, sc; format: functional, organism-based; parameters: dose 2 mg/kg
Rattus norvegicus [7] = test: Stereotyped behavior in sc dosed Sprague-Dawley rat with unilateral 6-OHDA lesion of nigrostriatal pathway assessed as sniffing and repetitive head and limb movements; format: functional, organism-based
Rattus norvegicus [8] = test: Stereotyped behavior in Sprague-Dawley rat with unilateral 6-OHDA lesion of nigrostriatal pathway assessed as maximal sniffing and repetitive head and limb movements at 0.5 mg/kg, sc; format: functional, organism-based; parameters: dose 0.5 mg/kg
Rattus norvegicus [9] = test: Stereotyped behavior in Sprague-Dawley rat with unilateral 6-OHDA lesion of nigrostriatal pathway assessed as biting behavior at 6.25 to 50 […] into nucleus accumbens; format: functional, organism-based; summary of the method: as §1
Rattus norvegicus [10] = test: Stereotyped behavior in Sprague-Dawley rat with unilateral 6-OHDA lesion of nigrostriatal pathway assessed as biting behavior at 25 to 50 […] into caudate-putamen; format: functional, organism-based; summary of the method: as §1
Rattus norvegicus [11] = test: Stereotyped behavior in Sprague-Dawley rat with unilateral 6-OHDA lesion of nigrostriatal pathway assessed as sniffing behavior at 6.25 to 50 […] into nucleus accumbens; format: functional, organism-based; summary of the method: as §1
Rattus norvegicus [12] = test: Antagonism of dopamine-induced hyperactivity in sc dosed Sprague-Dawley rat with unilateral 6-OHDA lesion of nigrostriatal pathway after 2.5 hrs treated bilateral injection of 50 ug of dopamine into the nucleus accumbens; format: functional, organism-based
Summary of the method: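 Rats pretreated with nialamide 100 mg/kg ip; 2 h later, 50 µg dopamine bilaterally into nucleus accumbens. At 2.5 h, at peak hyperactivity, test drug given sc in distilled water with 0.1% sodium metabisulfite. Activity read as photocell beam interruptions per 5-min period. Five to eight rats per dose.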

Rattus norvegicus [13] = test: Antagonism of dopamine-induced hyperactivity in Sprague-Dawley rat with unilateral 6-OHDA lesion of nigrostriatal pathway at 0.1 to 1 mg/kg, sc after 2.5 hrs treated bilateral injection of 50 ug of dopamine into the nucleus accumbens; format: functional, organism-based
Summary of the method: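 Rats received nialamide 100 mg/kg ip, then 2 h later 50 µg dopamine bilaterally into the nucleus accumbens. At 2.5 h, at peak hyperactivity, test drug was given sc in water with 0.1% sodium metabisulfite. Locomotion was measured as photocell beam interruptions per 5 min. Five to eight rats were used per dose.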

Rattus norvegicus [14] = organism: Rattus norvegicus; test: Stereotyped behavior in Sprague-Dawley rat pretreated with nialamide assessed as sniffing behavior at 50 µg, bilateral intrastriatal
Rattus norvegicus [15] = test: Circling behavior in Sprague-Dawley rat with unilateral 6-OHDA lesion of nigrostriatal pathway assessed as number of revolutions performed per min at 0.25 to 4 mg/kg, sc; format: functional, organism-based
Summary of the method: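 Unilateral lesion made by infusing 4 µl 6-OHDA at 1 µl/min into the medial forebrain bundle in the lateral hypothalamus. Rats were tested 7-21 days later with drug given sc in distilled water containing 0.1% sodium metabisulfite. Contralateral circling was counted as revolutions per min. Values are the mean of at least five rats.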

Rattus norvegicus [16] = test: Stereotyped behavior in Sprague-Dawley rat with unilateral 6-OHDA lesion of nigrostriatal pathway assessed as continuous biting at 0.5 to 4 mg/kg, sc; format: functional, organism-based
Rattus norvegicus [17] = test: Stereotyped behavior in Sprague-Dawley rat with unilateral 6-OHDA lesion of nigrostriatal pathway assessed as sniffing and repetitive head and limb movements up to 4 mg/kg, sc; format: functional, organism-based; parameters: dose 4 mg/kg
Rattus norvegicus [18] = test: Behavioral responses in Sprague-Dawley rat with unilateral 6-OHDA lesion of nigrostriatal pathway assessed as hyperactivity response at 3.125 to 25 […] into nucleus accumbens; format: functional, organism-based
Summary of the method: (§3)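 Guide cannulae implanted chronically; rats used 10-14 days after surgery. Nialamide 100 mg/kg ip given 2 h before injection. Drug in nitrogen-bubbled distilled water injected bilaterally into nucleus accumbens through units 2.5 mm below guide tips. Hyperactivity counted as photocell interruptions per 5-min period, recorded every 10 min up to 7 h. Biting and sniffing scored on intensity scales. Six to twelve rats per dose.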

Rattus norvegicus [19] = organism: Rattus norvegicus; test: Stereotyped behavior in Sprague-Dawley rat pretreated with nialamide assessed as biting behavior at 3.125 to 25 µg, bilateral intrastriatal
Rattus norvegicus [20] = organism: Rattus norvegicus; test: Stereotyped behavior in Sprague-Dawley rat pretreated with nialamide assessed as sniffing behavior at 3.125 to 25 µg, bilateral intrastriatal
Rattus norvegicus [21] = organism: Rattus norvegicus; test: Stereotyped behavior in Sprague-Dawley rat pretreated with nialamide assessed as bilateral behavior at 3.125 to 25 µg, bilateral intrastriatal
Rattus norvegicus [22] = organism: Rattus norvegicus; test: Stereotyped behavior in Sprague-Dawley rat pretreated with nialamide assessed as hyperactivity behavior at 3.125 to 25 µg, bilateral intrastriatal
Rattus norvegicus [23] = test: Stereotyped behavior in Sprague-Dawley rat with unilateral 6-OHDA lesion of nigrostriatal pathway assessed as continuous biting up to 4 mg/kg, sc; format: functional, organism-based; parameters: dose 4 mg/kg
Rattus norvegicus [24] = test: Stereotyped behavior in Sprague-Dawley rat with unilateral 6-OHDA lesion of nigrostriatal pathway assessed as continuous biting at 0.1 mg/kg, sc; format: functional, organism-based; parameters: dose 0.1 mg/kg
Rattus norvegicus [25] = test: Stereotyped behavior in Sprague-Dawley rat with unilateral 6-OHDA lesion of nigrostriatal pathway assessed as sniffing and repetitive head and limb movements at 0.0063 to 0.05 mg/kg, sc; format: functional, organism-based
Rattus norvegicus [26] = test: Stereotyped behavior in Sprague-Dawley rat with unilateral 6-OHDA lesion of nigrostriatal pathway assessed as maximal biting behavior at 25 […] into nucleus accumbens; format: functional, organism-based; summary of the method: as §3
Rattus norvegicus [27] = test: Stereotyped behavior in Sprague-Dawley rat with unilateral 6-OHDA lesion of nigrostriatal pathway assessed as biting behavior at 3.125 to 25 […] into nucleus accumbens; format: functional, organism-based; summary of the method: as §3
Rattus norvegicus [28] = test: Stereotyped behavior in Sprague-Dawley rat with unilateral 6-OHDA lesion of nigrostriatal pathway assessed as sniffing behavior at 25 […] into nucleus accumbens; format: functional, organism-based; summary of the method: as §3
Rattus norvegicus [29] = organism: Rattus norvegicus; test: Stereotyped behavior in Sprague-Dawley rat pretreated with nialamide assessed as biting behavior at 25 µg, bilateral intrastriatal
Rattus norvegicus [30] = organism: Rattus norvegicus; test: Stereotyped behavior in Sprague-Dawley rat pretreated with nialamide assessed as sniffing behavior at 25 µg, bilateral intrastriatal
Rattus norvegicus [31] = organism: Rattus norvegicus; test: Behavioral responses in Sprague-Dawley rat pretreated with nialamide assessed as hyperactivity response at 25 µg, bilateral intrastriatal
Rattus norvegicus [32] = test: Circling behavior in Sprague-Dawley rat with unilateral 6-OHDA lesion of nigrostriatal pathway assessed as number of revolutions performed per min at 0.5 to 2 mg/kg, sc; format: functional, organism-based; summary of the method: as §2

With `NCCc1ccc(O)c(O)c1` the Activity (Rattus norvegicus [1]) was “Active”, the Activity (Rattus norvegicus [2]) was “inactive” and the Activity (Rattus norvegicus [3]) was “Active”.

For `CN1CCc2cccc3c2[C@H]1Cc1ccc(O)c(O)c1-3`, the Activity (Rattus norvegicus [4]) was “Dose-dependent effect”, the Activity (Rattus norvegicus [5]) was “Dose-dependent effect” and the Activity (Rattus norvegicus [6]) was “Active”. The Activity (Rattus norvegicus [7]) was “Dose-dependent effect”, the Activity (Rattus norvegicus [8]) was “Active” and the Activity (Rattus norvegicus [1]) was “inactive”. For the same molecule, the Activity (Rattus norvegicus [9]) was “Active”, the Activity (Rattus norvegicus [10]) was “Active” and the Activity (Rattus norvegicus [2]) was “Active”. The Activity (Rattus norvegicus [11]) was “Active”, the inhibition (Rattus norvegicus [12]) was “Dose-dependent effect” and the inhibition (Rattus norvegicus [13]) was “inactive”. The Activity (Rattus norvegicus [14]) was “inactive” and the Activity (Rattus norvegicus [3]) was “inactive”.

With `CCCN1CCc2ccccc2C1Cc1ccc(O)c(O)c1` (racemic) the Activity (Rattus norvegicus [15]) was “inactive”, the Activity (Rattus norvegicus [16]) was “inactive” and the Activity (Rattus norvegicus [17]) was “inactive”. The Activity (Rattus norvegicus [1]) was “inactive”, the Activity (Rattus norvegicus [18]) was “inactive” and the inhibition (Rattus norvegicus [13]) was “inactive”. The Activity (Rattus norvegicus [19]) was “inactive”, the Activity (Rattus norvegicus [20]) was “inactive” and the Activity (Rattus norvegicus [21]) was “inactive”. For the same molecule, the Activity (Rattus norvegicus [22]) was “inactive” and the Activity (Rattus norvegicus [3]) was “inactive”.

With `CCCN1CCc2cccc3c2C1Cc1c(O)cccc1-3` (racemic) the Activity (Rattus norvegicus [15]) was “inactive”, the Activity (Rattus norvegicus [23]) was “Active” and the Activity (Rattus norvegicus [17]) was “inactive”. For the same molecule, the Activity (Rattus norvegicus [1]) was “inactive”, the Activity (Rattus norvegicus [18]) was “inactive” and the inhibition (Rattus norvegicus [13]) was “inactive”. For the same molecule, the Activity (Rattus norvegicus [19]) was “inactive”, the Activity (Rattus norvegicus [20]) was “inactive” and the Activity (Rattus norvegicus [21]) was “inactive”. For the same molecule, the Activity (Rattus norvegicus [22]) was “inactive” and the Activity (Rattus norvegicus [3]) was “inactive”.

`CCCN1CCc2cccc3c2[C@H]1Cc1ccc(O)c(O)c1-3` was tested, and the Activity (Rattus norvegicus [5]) was “Dose-dependent effect”, the Activity (Rattus norvegicus [24]) was “Active” and the Activity (Rattus norvegicus [25]) was “Active”. For the same molecule, the Activity (Rattus norvegicus [1]) was “inactive”, the Activity (Rattus norvegicus [26]) was “Active” and the Activity (Rattus norvegicus [27]) was “Active”. The Activity (Rattus norvegicus [28]) was “Active”, the Activity (Rattus norvegicus [18]) was “inactive” and the inhibition (Rattus norvegicus [12]) was “Dose-dependent effect”. The Activity (Rattus norvegicus [29]) was “Active”, the Activity (Rattus norvegicus [30]) was “Active” and the Activity (Rattus norvegicus [31]) was “inactive”. The Activity (Rattus norvegicus [3]) was “inactive”.

For `CN1CCc2cccc3c2C1Cc1c(O)cccc1-3` (racemic), the Activity (Rattus norvegicus [1]) was “inactive” and the Activity (Rattus norvegicus [3]) was “inactive”.

For `CCCN1CCc2cccc3c2C1Cc1ccc(O)cc1-3` (stereo unspecified), the Activity (Rattus norvegicus [32]) was “Dose-dependent effect”, the Activity (Rattus norvegicus [23]) was “Active” and the Activity (Rattus norvegicus [17]) was “inactive”. The Activity (Rattus norvegicus [1]) was “inactive”, the Activity (Rattus norvegicus [18]) was “inactive” and the inhibition (Rattus norvegicus [13]) was “inactive”. The Activity (Rattus norvegicus [19]) was “inactive”, the Activity (Rattus norvegicus [20]) was “inactive” and the Activity (Rattus norvegicus [21]) was “inactive”. The Activity (Rattus norvegicus [22]) was “inactive” and the Activity (Rattus norvegicus [3]) was “inactive”.

In the case of `CCCN1CCc2ccccc2C1Cc1ccc(O)cc1` (racemic), the Activity (Rattus norvegicus [15]) is reported as “inactive”, the Activity (Rattus norvegicus [16]) is reported as “inactive” and the Activity (Rattus norvegicus [17]) is reported as “inactive”. For the same molecule, the Activity (Rattus norvegicus [1]) was “inactive”, the Activity (Rattus norvegicus [18]) was “inactive” and the inhibition (Rattus norvegicus [13]) was “inactive”. The Activity (Rattus norvegicus [19]) was “inactive”, the Activity (Rattus norvegicus [20]) was “inactive” and the Activity (Rattus norvegicus [21]) was “inactive”. The Activity (Rattus norvegicus [22]) was “inactive” and the Activity (Rattus norvegicus [3]) was “inactive”.
